Results: ChEMBL document CHEMBL1938298, “Synthesis and characterization of [¹²⁵I]2-iodo N-[(S)-{(S)-1-methylpiperidin-2-yl}(phenyl)methyl]3-trifluoromethyl-benzamide as novel imaging probe for glycine transporter 1” (Bioorg Med Chem, 2011)

What was measured:
[1] = biological target: T1, Sodium- and chloride-dependent glycine transporter 1 (Homo sapiens, UniProt P48067); test: Inhibition of GlyT1 in human JAR cells assessed as inhibition of [3H]glycine uptake preincubated for 1 mins measured after 2 hrs by liquid scintillation counting; assay type: cell-based
T1 sequence (P48067 whole entry): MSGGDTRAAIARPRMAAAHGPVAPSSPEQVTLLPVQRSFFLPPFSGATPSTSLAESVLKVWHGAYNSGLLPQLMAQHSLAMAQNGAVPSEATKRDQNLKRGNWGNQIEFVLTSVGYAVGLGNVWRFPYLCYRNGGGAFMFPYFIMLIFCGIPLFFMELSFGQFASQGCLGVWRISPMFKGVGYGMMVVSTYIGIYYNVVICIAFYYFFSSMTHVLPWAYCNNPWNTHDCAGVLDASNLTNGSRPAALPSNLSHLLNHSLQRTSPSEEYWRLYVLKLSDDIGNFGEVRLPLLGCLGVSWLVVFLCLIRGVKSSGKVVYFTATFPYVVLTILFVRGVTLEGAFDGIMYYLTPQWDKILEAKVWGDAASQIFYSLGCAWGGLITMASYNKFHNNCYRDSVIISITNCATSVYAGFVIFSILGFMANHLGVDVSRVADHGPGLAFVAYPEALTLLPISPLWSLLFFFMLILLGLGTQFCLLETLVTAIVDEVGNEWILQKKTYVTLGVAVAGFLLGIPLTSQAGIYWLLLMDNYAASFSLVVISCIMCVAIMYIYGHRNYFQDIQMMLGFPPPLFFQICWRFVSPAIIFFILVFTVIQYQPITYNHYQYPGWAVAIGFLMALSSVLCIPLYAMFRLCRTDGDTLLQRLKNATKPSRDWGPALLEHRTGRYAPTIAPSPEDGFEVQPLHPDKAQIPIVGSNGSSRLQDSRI
Summary of the method: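 [3H]glycine (final 10 µM) was added for 2 h at room temperature; nonspecific uptake was defined with 10 mM glycine. Cells were lysed in NaOH and counted by liquid scintillation. IC50 values are from at least three measurements, mean ± SEM.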

[2] = biological target: T1, Sodium- and chloride-dependent glycine transporter 1; test: Inhibition of human GlyT1 expressed in CHO cells assessed as inhibition of [3H]glycine uptake preincubated for 1 mins measured after 2 hrs by liquid scintillation counting; assay type: cell-based

O=C(N[C@@H](c1ccccc1)[C@@H]1CCCCN1)c1cccc(C(F)(F)F)c1I
IC50 [1]: 43 nM

O=C(N[C@@H](c1ccccc1)[C@@H]1CCCCN1)c1cccc(C(F)(F)F)c1Cl
IC50 [1]: 80.1 nM
IC50 [2]: 314 nM
